Source: ChEMBL document CHEMBL1151890, “Synthesis and SAR of amino acid-derived heterocyclic progesterone receptor full and partial agonists” (Bioorg Med Chem Lett, 2009)

What was measured:
Assay type in all cases: ADME, organism-based
[1] = AUC (0 to t) in rat at 2 mg/kg, po; set-up: dose 2 mg/kg, route oral; conditions: plasma
Summary of the method: (§1)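 Rats were dosed both intravenously and orally, at 1.1 or 1.2 mg/kg iv and 2.0 or 2.3 mg/kg po. Plasma parameters were derived from these dosings. Values are means of three experiments with standard deviation.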

[2] = Cmax in rat at 2 mg/kg, po; set-up: dose 2 mg/kg, route oral; conditions: in vivo; summary of the method: as §1
[3] = Oral bioavailability in rat at 2 mg/kg; conditions: in vivo; summary of the method: as §1
[4] = Half life in rat at 2 mg/kg, po; set-up: dose 2 mg/kg, route oral; conditions: in vivo; summary of the method: as §1

## CC(C)CC(c1nnnn1C)N(CC(C)C)c1ccc(C#N)c(Cl)c1 (centres undefined)
[1]
  AUC(0-t): 572 ng·h/mL
[2]
  Cmax: 146 ng/mL
[3]
  bioavailability: 100%
[4]
  half-life: 8.9 h
